ChEMBL document CHEMBL1138657 (2004)
In brackets after ≈: the same amount, converted by molar mass.

Key:
Candida albicans [1] = assay: Antifungal activity to cause 99% reduction of surviving cells; format: functional, Fungi
Candida parapsilosis [2] = assay: Antifungal activity to inhibit Candida parapsilosis ATCC 22019; format: functional, Fungi; conditions: Lodderomyces parapsilosis
U-937 = assay: Cytotoxicity to reduce human histolytic lymphoma U937 cells; format: functional
Method in brief: (§1)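 CC50 is the concentration in µM that reduces viability of human histiocytic lymphoma U937 or chronic myeloid leukemia K562 cells by 50%.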

Candida parapsilosis [3] = assay: Minimum inhibitory concentration to inhibit Candida parapsilosis ATCC 22019; format: functional, Fungi; conditions: Lodderomyces parapsilosis
Method in brief: (§2)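 Broth microdilution per NCCLS document against 20 C. albicans strains. […] MIC is reported in µg/mL as the arithmetic mean ± SD. MIC50 and MIC90 are the MICs at which 50% and 90% of isolates are inhibited. C. parapsilosis ATCC22019 was run as the QC strain.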

K562 = assay: Cytotoxicity to reduce chronic myeloid leukemia K 562 cells; format: functional; conditions: Homo sapiens; method in brief: as §1
Candida albicans [4] = assay: Minimum inhibitory concentration to inhibit 50% of the isolates; format: functional, Fungi; method in brief: as §2
Candida albicans [5] = assay: Minimum inhibitory concentration to inhibit Candida albicans strain range is equal to 0.125-64; format: functional, Fungi
Candida albicans [6] = assay: Minimum inhibitory concentration to inhibit 90% of the isolates; format: functional, Fungi; method in brief: as §2
Candida albicans [7] = assay: Minimum inhibitory concentration to inhibit Candida albicans strain range is equal to 2-16; format: functional, Fungi
Candida albicans [8] = assay: Antifungal activity to cause 99% reduction of surviving cells range is equal to 8-32; format: functional, Fungi
Candida albicans [9] = assay: Antifungal activity to cause 99% reduction of surviving cells in 90% isolates; format: functional, Fungi
Candida albicans [10] = assay: Antifungal activity to cause 99% reduction of surviving cells in 50% isolates; format: functional, Fungi
Candida albicans [11] = assay: Antifungal activity to cause 99% reduction of surviving cells range is equal to 2-16; format: functional, Fungi
Candida albicans [12] = assay: Minimum inhibitory concentration to inhibit Candida albicans strain range is equal to 0.5-4; format: functional, Fungi; method in brief: as §2
Candida albicans [13] = assay: Antifungal activity to cause 99% reduction of surviving cells range is equal to 16-128; format: functional, Fungi
Candida albicans [14] = assay: Minimum inhibitory concentration to inhibit Candida albicans strain range is equal to 8-64; format: functional, Fungi; method in brief: as §2
Candida albicans [15] = assay: Minimum inhibitory concentration to inhibit Candida albicans strain range is equal to 1-8; format: functional, Fungi; method in brief: as §2
Candida albicans [16] = assay: Antifungal activity to cause 99% reduction of surviving cells range is equal to 4-16; format: functional, Fungi
Candida albicans [17] = assay: Minimum inhibitory concentration to inhibit Candida albicans strain range is equal to 2-8; format: functional, Fungi; method in brief: as §2
Candida albicans [18] = assay: Minimum inhibitory concentration to inhibit Candida albicans strain range is equal to 16-128; format: functional, Fungi; method in brief: as §2
Candida albicans [19] = assay: Antifungal activity to cause 99% reduction of surviving cells range is equal to 32-128; format: functional, Fungi
Candida albicans [20] = assay: Minimum inhibitory concentration to inhibit 50% of the isolates
Candida albicans [21] = assay: Minimum inhibitory concentration to inhibit Candida Albicans strain range is equal to 4-64; format: functional, Fungi; method in brief: as §2
Candida albicans [22] = assay: Antifungal activity to cause 99% reduction of surviving cells range is equal to 8-16; format: functional, Fungi
Candida albicans [23] = assay: Minimum inhibitory concentration to inhibit Candida albicans strain range is equal to 1-4; format: functional, Fungi; method in brief: as §2
Candida albicans [24] = assay: Antifungal activity to cause 99% reduction of surviving cells range is equal to 64-128; format: functional, Fungi
Candida albicans [25] = assay: Minimum inhibitory concentration to inhibit Candida albicans strain range is equal to 32-128; format: functional, Fungi
Candida albicans [26] = assay: Antifungal activity to cause 99% reduction of surviving cells range is equal to 2-32; format: functional, Fungi
Candida albicans [27] = assay: Antifungal activity to cause 99% reduction of surviving cells range is equal to 4-32; format: functional, Fungi
Candida albicans [28] = assay: Antifungal activity to cause 99% reduction of surviving cells range is equal to 1-8; format: functional, Fungi

Row | Structure (SMILES) | MFC (Candida parapsilosis [2]) | CC50 (U-937) | MIC (Candida parapsilosis [3]) | CC50 (K562) | MIC50 (Candida albicans [4]) | MIC90 (Candida albicans [6]) | MFC90 (Candida albicans [9]) | MFC50 (Candida albicans [10]) | further results
1 | OC(Cn1cncn1)(Cn1cncn1)c1ccc(F)cc1F [FLUCONAZOLE] | 8 µg/mL (≈ 26.1 µM) | 316 µM | 0.5 µg/mL (≈ 1.63 µM) | 385 µM | 2 µg/mL (≈ 6.53 µM) | 64 µg/mL (≈ 209 µM) |  |  | MFC (Candida albicans [1]): > 64 µg/mL; MIC (Candida albicans [5]): < 64 µg/mL
2 | CC(=O)N1CCN(c2ccc(OC[C@H]3CO[C@](Cn4ccnc4)(c4ccc(Cl)cc4Cl)O3)cc2)CC1 [KETOCONAZOLE] | 0.5 µg/mL (≈ 0.941 µM) | 70 µM | 0.06 µg/mL (≈ 0.113 µM) | 61.7 µM | 4 µg/mL (≈ 7.53 µM) | 8 µg/mL (≈ 15.1 µM) | 32 µg/mL (≈ 60.2 µM) | 16 µg/mL (≈ 30.1 µM) | MIC (Candida albicans [7]): < 16 µg/mL; MFC (Candida albicans [8]): < 32 µg/mL
3 | Fc1ccc(C(CCn2ccnc2)Oc2ccc(Cl)cc2Cl)cc1 (stereo unspecified) | 4 µg/mL (≈ 11 µM) | 43.3 µM | 0.5 µg/mL (≈ 1.37 µM) | 33.5 µM | 2 µg/mL (≈ 5.48 µM) | 4 µg/mL (≈ 11 µM) | 8 µg/mL (≈ 21.9 µM) | 8 µg/mL (≈ 21.9 µM) | MFC (Candida albicans [11]): < 16 µg/mL; MIC (Candida albicans [12]): < 4 µg/mL
4 | O=[N+]([O-])c1ccc(OC(CCn2ccnc2)c2ccccc2)cc1 (stereo unspecified) | 32 µg/mL (≈ 99 µM) | 97.2 µM |  | 102 µM | 32 µg/mL (≈ 99 µM) | 32 µg/mL (≈ 99 µM) | >128 µg/mL | 32 µg/mL (≈ 99 µM) | MIC (Candida parapsilosis [2]): 4 µg/mL (≈ 12.4 µM); MFC (Candida albicans [13]): < 128 µg/mL; MIC (Candida albicans [14]): < 64 µg/mL
5 | Clc1ccc(OC(CCn2ccnc2)c2ccccc2)c(Cl)c1 (stereo unspecified) | 8 µg/mL (≈ 23 µM) | 56.5 µM | 2 µg/mL (≈ 5.76 µM) | 96.7 µM | 4 µg/mL (≈ 11.5 µM) | 8 µg/mL (≈ 23 µM) | 8 µg/mL (≈ 23 µM) | 8 µg/mL (≈ 23 µM) | MIC (Candida albicans [15]): < 8 µg/mL; MFC (Candida albicans [16]): < 16 µg/mL
6 | Clc1ccc(COC(Cn2ccnc2)c2ccc(Cl)cc2Cl)cc1 (stereo unspecified) [ECONAZOLE] | 2 µg/mL (≈ 5.24 µM) | 60 µM | 2 µg/mL (≈ 5.24 µM) | 54.7 µM | 4 µg/mL (≈ 10.5 µM) | 8 µg/mL (≈ 21 µM) | 32 µg/mL (≈ 83.8 µM) | 16 µg/mL (≈ 41.9 µM) | MIC (Candida albicans [17]): < 8 µg/mL; MFC (Candida albicans [8]): < 32 µg/mL
7 | FC(F)(F)c1ccc(OC(CCn2ccnc2)c2ccccc2)cc1 (stereo unspecified) | 16 µg/mL (≈ 46.2 µM) | 86 µM | 4 µg/mL (≈ 11.5 µM) | 71 µM | 64 µg/mL (≈ 185 µM) | 128 µg/mL (≈ 370 µM) | 128 µg/mL (≈ 370 µM) | 64 µg/mL (≈ 185 µM) | MIC (Candida albicans [18]): < 128 µg/mL; MFC (Candida albicans [19]): < 128 µg/mL
8 | Fc1ccc(OC(CCn2ccnc2)c2ccccc2)c(F)c1 (stereo unspecified) | 32 µg/mL (≈ 102 µM) | 219 µM | 8 µg/mL (≈ 25.5 µM) | 298 µM |  | 64 µg/mL (≈ 204 µM) | 128 µg/mL (≈ 407 µM) | 64 µg/mL (≈ 204 µM) | MIC50 (Candida albicans [20]): 32 µg/mL (≈ 102 µM); MFC (Candida albicans [19]): < 128 µg/mL; MIC (Candida albicans [21]): < 64 µg/mL
9 | Cc1ccc(OC(CCn2ccnc2)c2ccccc2)cc1 (stereo unspecified) | 16 µg/mL (≈ 54.7 µM) | 141 µM | 2 µg/mL (≈ 6.84 µM) | 95.9 µM | 8 µg/mL (≈ 27.4 µM) | 16 µg/mL (≈ 54.7 µM) | 16 µg/mL (≈ 54.7 µM) | 16 µg/mL (≈ 54.7 µM) | MIC (Candida albicans [18]): 16 µg/mL (≈ 54.7 µM); MFC (Candida albicans [22]): < 16 µg/mL
10 | Cc1ccc(C(CCn2ccnc2)Oc2ccc(Cl)cc2Cl)cc1 (stereo unspecified) | 4 µg/mL (≈ 11.1 µM) | 40 µM | 1 µg/mL (≈ 2.77 µM) | 31.4 µM | 2 µg/mL (≈ 5.54 µM) | 8 µg/mL (≈ 22.1 µM) | 16 µg/mL (≈ 44.3 µM) | 4 µg/mL (≈ 11.1 µM) | MFC (Candida albicans [11]): < 16 µg/mL; MIC (Candida albicans [23]): < 4 µg/mL
11 | CNCCC(Oc1ccc(C(F)(F)F)cc1)c1ccccc1 (stereo unspecified) [FLUOXETINE] | 64 µg/mL (≈ 207 µM) | 33.3 µM | 8 µg/mL (≈ 25.9 µM) | 25 µM | 64 µg/mL (≈ 207 µM) | 128 µg/mL (≈ 414 µM) |  |  | MFC (Candida albicans [24]): < 128 µg/mL; MIC (Candida albicans [25]): < 128 µg/mL
12 | Clc1ccc(OC(CCn2ccnc2)c2ccccc2)cc1 (stereo unspecified) | 32 µg/mL (≈ 102 µM) | 84.9 µM | 4 µg/mL (≈ 12.8 µM) | 221 µM | 2 µg/mL (≈ 6.39 µM) | 4 µg/mL (≈ 12.8 µM) | 16 µg/mL (≈ 51.2 µM) | 4 µg/mL (≈ 12.8 µM) | MFC (Candida albicans [26]): < 32 µg/mL; MIC (Candida albicans [15]): < 8 µg/mL
13 | Clc1ccc(COC(Cn2ccnc2)c2ccc(Cl)cc2Cl)c(Cl)c1 (stereo unspecified) [MICONAZOLE] | 0.5 µg/mL (≈ 1.2 µM) | 40 µM | 1 µg/mL (≈ 2.4 µM) | 39.3 µM | 4 µg/mL (≈ 9.61 µM) | 4 µg/mL (≈ 9.61 µM) | 16 µg/mL (≈ 38.4 µM) | 8 µg/mL (≈ 19.2 µM) | MFC (Candida albicans [27]): < 32 µg/mL; MIC (Candida albicans [15]): < 8 µg/mL
14 | Clc1ccc(C(CCn2ccnc2)Oc2ccc(Cl)cc2Cl)cc1 (stereo unspecified) | 8 µg/mL (≈ 21 µM) | 61 µM | 0.5 µg/mL (≈ 1.31 µM) | 54 µM | 2 µg/mL (≈ 5.24 µM) | 4 µg/mL (≈ 10.5 µM) | 4 µg/mL (≈ 10.5 µM) | 4 µg/mL (≈ 10.5 µM) | MFC (Candida albicans [28]): < 8 µg/mL; MIC (Candida albicans [12]): < 4 µg/mL
